Measured values from ChEMBL document CHEMBL3525963, “Tissue distribution and elimination of [14C]apixaban in rats” (Drug Metab Dispos, 2011).

Key:
Design in all cases: dose 5 mg/kg, dosed compound name [14C]-apixaban, route oral
Settings in all cases: in vivo
Rattus norvegicus [1] = experiment: Biodistribution in female Sprague-Dawley rat salivary gland at 5 mg/kg, po administered as single dose measured after 24 hrs; assay type: ADME, organism-based
Procedure, shortened: (§1)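 Quantitative whole-body autoradiography was run after a single 5 mg/kg (100 μCi/kg) oral gavage to fasted female or pregnant SD rats, one rat per time point. Carcasses were frozen in hexane/dry ice, and 40 µm sagittal sections were dried at −20°C for at least 48 h. Sections were exposed to a phosphor plate alongside [14C]glucose standards (0.001–6.5 µCi/g). Results are µg eq/g, with LLOQ 0.037 µg eq/g.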

Rattus norvegicus [2] = experiment: Biodistribution in male Sprague-Dawley rat bone marrow at 5 mg/kg, po administered as single dose measured after 24 hrs; assay type: ADME, organism-based
Procedure, shortened: (§2)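 Fasted male SD rats (225-252 g) each received one oral gavage dose of [14C]apixaban, 5 mg/kg (100 μCi/kg), in 0.5% Tween 80/Labrafil vehicle. One rat was killed per time point, from 0.5 to 168 h. Frozen carcasses were cut into 40 µm sagittal whole-body sections and read by QWBA phosphor imaging against [14C]glucose calibrants. Results are in µg apixaban eq/g; BLQ <0.037 µg eq/g.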

Rattus norvegicus [3] = experiment: Biodistribution in male Sprague-Dawley rat pituitary gland at 5 mg/kg, po administered as single dose measured after 72 hrs; assay type: ADME, organism-based; procedure, shortened: as §2
Rattus norvegicus [4] = experiment: Biodistribution in fetal blood of pregnant Sprague-Dawley rat at 5 mg/kg, po administered as single dose measured after 0.5 hrs; assay type: ADME, organism-based
Procedure, shortened: (§3)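 Pregnant rats, 270-319 g and fasted overnight, received [14C]apixaban by oral gavage at 100 μCi/kg in 0.5% Tween 80/Labrafil. One dam per time point was euthanized and frozen in hexane/dry ice. Fetal tissue radioactivity was measured by QWBA on 40 µm sagittal sections calibrated with [14C]glucose standards. Values are in µg eq/g, with LLOQ 0.037 μg eq/g.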

Muscle tissue = experiment: Biodistribution in female Sprague-Dawley rat muscle at 5 mg/kg, po administered as single dose measured after 72 hrs; assay type: ADME, organism-based; procedure, shortened: as §1
Rattus norvegicus [5] = experiment: Biodistribution in fetal liver of pregnant Sprague-Dawley rat at 5 mg/kg, po administered as single dose measured after 1 hr; assay type: ADME, organism-based; procedure, shortened: as §3
Adrenal gland = experiment: Biodistribution in female Sprague-Dawley rat adrenal gland at 5 mg/kg, po administered as single dose measured after 24 hrs; assay type: ADME, organism-based; procedure, shortened: as §1
Rattus norvegicus [6] = experiment: Biodistribution in fetal liver of pregnant Sprague-Dawley rat at 5 mg/kg, po administered as single dose measured after 48 hrs; assay type: ADME, organism-based
Procedure, shortened: (§4)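 Fasted pregnant SD rats (n=6, 270-319 g) each received one oral gavage dose of [14C]apixaban, 5 mg/kg (100 μCi/kg), in 0.5% Tween 80/Labrafil. One rat was killed at each of 0.5, 1, 4, 8, 24 and 48 h. Carcasses were frozen in hexane/dry ice, cut into 40 µm sagittal sections, exposed to phosphor plates and quantified against [14C]glucose standards as µg eq/g. LLOQ was 0.037 µg eq/g.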

Liver = experiment: Biodistribution in male Sprague-Dawley rat liver at 5 mg/kg, po administered as single dose measured after 8 hrs; assay type: ADME, organism-based
Procedure, shortened: (§5)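 [14C]apixaban (1.0 mg/mL, 20 μCi/mL) in 0.5% Tween 80 in Labrafil, given by oral gavage at 100 μCi/kg to male rats (225-252 g) fasted overnight through 4 h post-dose. One rat per time point. Carcasses frozen in hexane/dry ice and cut into 40 µm sagittal sections. QWBA read on phosphor plates against [14C]glucose standards, reported as µg eq/g. LLOQ 0.037 µg eq/g.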

Rattus norvegicus [7] = experiment: Biodistribution in pregnant Sprague-Dawley rat brown fat at 5 mg/kg, po administered as single dose measured after 1 hr; assay type: ADME, organism-based, Brown adipose tissue
Thymus = experiment: Biodistribution in pregnant Sprague-Dawley rat thymus at 5 mg/kg, po administered as single dose measured after 4 hrs; assay type: ADME, organism-based
Rattus norvegicus [8] = experiment: Biodistribution in male Sprague-Dawley rat brown fat at 5 mg/kg, po administered as single dose measured after 24 hrs; assay type: ADME, organism-based, Brown adipose tissue; procedure, shortened: as §2
Rattus norvegicus [9] = experiment: Biodistribution in pregnant Sprague-Dawley rat brown fat at 5 mg/kg, po administered as single dose measured after 24 hrs; assay type: ADME, organism-based, Brown adipose tissue; procedure, shortened: as §4
Rattus norvegicus [10] = experiment: Biodistribution in female Sprague-Dawley rat salivary gland at 5 mg/kg, po administered as single dose measured after 72 hrs; assay type: ADME, organism-based; procedure, shortened: as §1
Rattus norvegicus [11] = experiment: Biodistribution in pregnant Sprague-Dawley rat salivary gland at 5 mg/kg, po administered as single dose measured after 24 hrs; assay type: ADME, organism-based
Procedure, shortened: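 Pregnant SD rats (270-319 g) were fasted overnight and given one oral gavage of 5 mg/kg (100 μCi/kg) in 0.5% Tween 80 in Labrafil. One rat was euthanized per time point (0.5, 1, 4, 8, 24, 48 h) and the carcass frozen. 40 µm sagittal sections were phosphor-imaged against [14C]glucose standards and results reported as µg eq/g; LLOQ 0.037 µg eq/g.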

Brain = experiment: Biodistribution in male Sprague-Dawley rat brain at 5 mg/kg, po administered as single dose measured after 24 hrs; assay type: ADME, organism-based
Rattus norvegicus [12] = experiment: Biodistribution in pregnant Sprague-Dawley rat kidney cortex at 5 mg/kg, po administered as single dose measured after 1 hr; assay type: ADME, organism-based
Pancreas = experiment: Biodistribution in male Sprague-Dawley rat pancreas at 5 mg/kg, po administered as single dose measured after 0.5 hrs; assay type: ADME, organism-based; procedure, shortened: as §5
Rattus norvegicus [13] = experiment: Biodistribution in male Sprague-Dawley rat brown fat at 5 mg/kg, po administered as single dose measured after 1 hr; assay type: ADME, organism-based, Brown adipose tissue
Procedure, shortened: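 Fasted male rats, 225-252 g, received [14C]apixaban by single oral gavage at 100 μCi/kg in 0.5% Tween 80/Labrafil. One rat was killed per time point and the carcass frozen. Tissue radioactivity was quantified by QWBA (40 µm sagittal sections, phosphor plate, [14C]glucose calibration) as µg eq apixaban/g, with LLOQ 0.037 μg eq/g.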

Rattus norvegicus [14] = experiment: Biodistribution in male Sprague-Dawley rat bone marrow at 5 mg/kg, po administered as single dose measured after 72 hrs; assay type: ADME, organism-based; procedure, shortened: as §2
Rattus norvegicus [15] = experiment: Biodistribution in male Sprague-Dawley rat kidney cortex at 5 mg/kg, po administered as single dose measured after 0.5 hrs; assay type: ADME, organism-based
Rattus norvegicus [16] = experiment: Biodistribution in pregnant Sprague-Dawley rat amnion at 5 mg/kg, po administered as single dose measured after 48 hrs; assay type: ADME, organism-based; procedure, shortened: as §4
[17] = Drug metabolism in Sprague-Dawley rat milk assessed as apixaban level at 5 mg/kg, po after 1 to 24 hrs by HPLC method; assay type: ADME, organism-based
Procedure, shortened: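 After a 5 mg/kg oral dose, samples were radioprofiled by HPLC. The column was C18 with a 0.4% formic acid (pH 3.2)/acetonitrile gradient at 0.7 mL/min. Fractions were collected every 0.25 min and counted for radioactivity. Peaks were identified by ESI LC/MS/MS against synthetic standards. Milk was taken at 1, 6, 12 and 24 h.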

Rattus norvegicus [18] = experiment: Biodistribution in male Sprague-Dawley rat kidney cortex at 5 mg/kg, po administered as single dose measured after 8 hrs; assay type: ADME, organism-based
Blood = experiment: AUC (0 to t) in female Sprague-Dawley rat blood at 5 mg/kg, po administered as single dose; assay type: ADME, organism-based
Spleen = experiment: Biodistribution in female Sprague-Dawley rat spleen at 5 mg/kg, po administered as single dose measured after 24 hrs; assay type: ADME, organism-based; procedure, shortened: as §1

## COc1ccc(-n2nc(C(N)=O)c3c2C(=O)N(c2ccc(N4CCCC[14C]4=O)cc2)CC3)cc1
Rattus norvegicus [1]
  Radiolabel recovery: Not detected assumed BLQ
Rattus norvegicus [2]
  Radiolabel recovery: Not sampled as not visualised in autoradiograph
Rattus norvegicus [3]
  Radiolabel recovery: Not detected assumed BLQ
Rattus norvegicus [4]
  Radiolabel recovery: 0.27 ugequiv/g
Muscle tissue
  Radiolabel recovery: Not detected assumed BLQ
Rattus norvegicus [5]
  Radiolabel recovery: 0.22 ugequiv/g
Adrenal gland
  Radiolabel recovery: Not detected assumed BLQ
Rattus norvegicus [6]
  Radiolabel recovery: Not sampled as not visualised in autoradiograph
Liver
  Radiolabel recovery: 0.39 ugequiv/g
Rattus norvegicus [7]
  Radiolabel recovery: 0.95 ugequiv/g
Thymus
  Radiolabel recovery: 0.54 ugequiv/g
Rattus norvegicus [8]
  Radiolabel recovery: Not sampled as not visualised in autoradiograph
Rattus norvegicus [9]
  Radiolabel recovery: Not detected assumed BLQ
Rattus norvegicus [10]
  Radiolabel recovery: Not detected assumed BLQ
Rattus norvegicus [11]
  Radiolabel recovery: Not detected assumed BLQ
Brain
  Radiolabel recovery: < 0.037 ugequiv/g
Rattus norvegicus [12]
  Radiolabel recovery: 2.03 ugequiv/g
Pancreas
  Radiolabel recovery: 0.47 ugequiv/g
Rattus norvegicus [13]
  Radiolabel recovery: 0.94 ugequiv/g
Rattus norvegicus [14]
  Radiolabel recovery: Not sampled as not visualised in autoradiograph
Rattus norvegicus [15]
  Radiolabel recovery: 0.81 ugequiv/g
Rattus norvegicus [16]
  Radiolabel recovery: Not sampled as not visualised in autoradiograph
[17]
  Compound recovery: > 96%
Rattus norvegicus [18]
  Radiolabel recovery: 0.88 ugequiv/g
Blood
  AUCt: 3110 ngequiv.hr/g
Spleen
  Radiolabel recovery: Not detected assumed BLQ
